From ChEMBL document CHEMBL3272255, “Substituted alpah-methylbenzyl and tricyclic arylalkyl lactamimides as inhibitors of blood platelet aggregation” (J Med Chem, 1976)

Experiments:
Cavia porcellus [1] = test: Antiplatelet activity in guinea pig assessed as inhibition of 0.8 ug/ml ADP-induced platelet aggregation measured as change in light transmittance at 100 mg/kg, po for 4 days measured at 2 hrs post last dose by aggregometric analysis relative to control; format: functional
Procedure, shortened: (§1)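 Dosing was oral by stomach tube for 4 days, alongside an untreated control group. Blood was drawn by heart puncture 2 h after the final dose, then citrated PRP was isolated and adjusted for aggregometry. ADP was added in vitro at the stated concentration. The read-out was the maximum increase in light transmittance (ΔT); group means were compared, treated vs control.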

[2] = Antiplatelet activity in human platelet rich plasma assessed as inhibition of ADP-induced platelet aggregation at 100 ug/ml after 20 mins by aggregometric analysis relative to control; format: functional
Procedure, shortened: (§2)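 Human blood came from fasting donors who had taken no drugs for 5 days. It was citrated 1:9 with 3.8% sodium citrate. PRP was prepared at 100g for 10 min and PPP at 1500g for 15 min, and PRP was diluted with autologous PPP to 400000 platelets/mm³. Compound or saline control was incubated 20 min at 37°, then ADP was added at 2 μg/ml final. Percent inhibition was calculated from maximal ΔT, test vs control.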

Cavia porcellus [3] = test: Antiplatelet activity in guinea pig assessed as inhibition of 0.8 ug/ml ADP-induced platelet aggregation measured as area between aggregation curve and baseline transmittance at 100 mg/kg, po for 4 days measured at 2 hrs post last dose by aggregometric analysis relative to control; format: functional
Procedure, shortened: (§3)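 Guinea pigs were dosed by stomach tube at the stated dose daily for 4 days, with an untreated control group kept in parallel. Blood was taken by heart puncture 2 h after the last dose, and citrated PRP was isolated and adjusted. ADP was added in vitro. Total response was the area between the aggregation curve and baseline transmittance over 5 min, measured by planimeter. Percent inhibition came from group-average total response, treated vs control.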

Cavia porcellus [4] = test: Antiplatelet activity in guinea pig assessed as 0.45 ug/ml ADP-induced platelet aggregation measured as change in light transmittance at 100 mg/kg, po for 4 days measured at 2 hrs post last dose by aggregometric analysis
[5] = Antiplatelet activity in human platelet rich plasma assessed as platelet factor-3 release at 300 ug/ml after 20 mins relative to control
Cavia porcellus [6] = test: Antiplatelet activity in guinea pig assessed as inhibition of 0.8 ug/ml ADP-induced platelet aggregation measured as area between aggregation curve and baseline transmittance at 30 mg/kg, po for 4 days measured at 2 hrs post last dose by aggregometric analysis relative to control; format: functional; procedure, shortened: as §3
[7] = Antiplatelet activity in human platelet rich plasma assessed as inhibition of platelet factor-3 release at 100 ug/ml after 20 mins relative to control; format: functional
Procedure, shortened: (§4)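 Test compound solution was incubated in human citrated PRP at 37° for 20 min. PF3 activity was then measured by a modified Stypven test, with plasma diluted 1:10.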

Cavia porcellus [8] = test: Toxicity in guinea pig assessed as mortality at 300 mg/kg, po measured after third dose; format: organism-based; set-up: dose 300 mg/kg, route oral; settings: in vivo
Cavia porcellus [9] = test: Antiplatelet activity in guinea pig assessed as inhibition of 0.8 ug/ml ADP-induced platelet aggregation measured as change in light transmittance at 30 mg/kg, po for 4 days measured at 2 hrs post last dose by aggregometric analysis relative to control; format: functional; procedure, shortened: as §1
[10] = Antiplatelet activity in human platelet rich plasma assessed as inhibition of ADP-induced platelet aggregation at 30 ug/ml after 20 mins by aggregometric analysis relative to control; format: functional; procedure, shortened: as §2
Cavia porcellus [11] = test: Antiplatelet activity in guinea pig assessed as inhibition of 0.45 ug/ml ADP-induced platelet aggregation measured as area between aggregation curve and baseline transmittance at 100 mg/kg, po for 4 days measured at 2 hrs post last dose by aggregometric analysis relative to control; format: functional; procedure, shortened: as §3
Cavia porcellus [12] = test: Antiplatelet activity in guinea pig assessed as inhibition of 0.45 ug/ml ADP-induced platelet aggregation measured as area between aggregation curve and baseline transmittance at 30 mg/kg, po for 4 days measured at 2 hrs post last dose by aggregometric analysis relative to control; format: functional; procedure, shortened: as §3
Cavia porcellus [13] = test: Antiplatelet activity in guinea pig assessed as inhibition of 0.45 ug/ml ADP-induced platelet aggregation measured as change in light transmittance at 30 mg/kg, po for 4 days measured at 2 hrs post last dose by aggregometric analysis relative to control; format: functional; procedure, shortened: as §1
[14] = Antiplatelet activity in human platelet rich plasma assessed as inhibition of ADP-induced platelet aggregation at 10 ug/ml after 20 mins by aggregometric analysis relative to control; format: functional; procedure, shortened: as §2
[15] = Antiplatelet activity in human platelet rich plasma assessed as inhibition of platelet factor-3 release at 30 ug/ml after 20 mins relative to control; format: functional; procedure, shortened: as §4

| SMILES | inhibition at 100 µg/mL [2] | %max [5] | %max [7] | inhibition at 30 µg/mL [10] | inhibition at 10 µg/mL [14] | also measured |
| --- | --- | --- | --- | --- | --- | --- |
| CC(/N=C1/CCCCCN1)c1cccc2ccccc12.Cl (stereo not drawn) | 70% | 0.037% | 0.003% | 46% | 0% | ΔT % at 100 mg/kg (Cavia porcellus [1]): 21.6%; inhibition in vivo at 100 mg/kg (Cavia porcellus [3]): 0%; ΔT % at 100 mg/kg (Cavia porcellus [4]): 7.1%; inhibition in vivo at 30 mg/kg (Cavia porcellus [6]): 0%; Activity (Cavia porcellus [8]): Toxic; ΔT % at 30 mg/kg (Cavia porcellus [9]): 29%; inhibition in vivo at 100 mg/kg (Cavia porcellus [11]): 0%; inhibition in vivo at 30 mg/kg (Cavia porcellus [12]): 33%; ΔT % at 30 mg/kg (Cavia porcellus [13]): 7% |
| CCCCCCCCCCCCCc1ccc(C(C)/N=C2\CCCCCN2)cc1 (stereo not drawn) | 100% |  |  | 33% | 16% |  |
| CCCCCCCCCCCCOc1ccc(C(C)/N=C2\CCCCCN2)cc1 (stereo not drawn) | 64% |  |  |  |  |  |
| CC(/N=C1\CCCCCN1)c1ccc(C2CCCCC2)cc1.Cl (stereo not drawn) | 100% | 0.62% | 0.004% | 31% | 9% |  |
| CC(/N=C1\CCCCCN1)c1ccc(-c2ccccc2)cc1.Cl (stereo not drawn) | 100% | 0.76% | 0.04% | 44% | 0% |  |
| CC(/N=C1\CCCCCN1)c1ccc(CCc2ccccc2)cc1.Cl (stereo not drawn) | 78% | 0.91% | 0.013% | 37% | 8% | %max [15]: 0% |
| CC(/N=C1\CCCN1C)c1ccc(CCc2ccccc2)cc1 (stereo not drawn) | 100% |  |  | 29% |  |  |
| CC(/N=C1\CCCCCN1)c1ccc(C=C(c2ccccc2)c2ccccc2)cc1.Cl (stereo not drawn) | 100% | 2.3% | 0.23% | 21% | 0% |  |
| CC(/N=C1\CCCCCN1)c1ccc(C=C2c3ccccc3-c3ccccc32)cc1.Cl (stereo not drawn) | 100% | 0.42% | 0.02% | 38% | 6% |  |
| CC(/N=C1\CCCCCN1)c1ccc(Oc2ccccc2)cc1.Cl (stereo not drawn) | 100% | 0.26% | 0.01% | 25% | 15% | ΔT % at 100 mg/kg (Cavia porcellus [1]): 49%; inhibition in vivo at 100 mg/kg (Cavia porcellus [3]): 8%; ΔT % at 100 mg/kg (Cavia porcellus [4]): 17.7%; inhibition in vivo at 30 mg/kg (Cavia porcellus [6]): 38%; ΔT % at 30 mg/kg (Cavia porcellus [9]): 42.2%; inhibition in vivo at 100 mg/kg (Cavia porcellus [11]): 29%; inhibition in vivo at 30 mg/kg (Cavia porcellus [12]): 53%; ΔT % at 30 mg/kg (Cavia porcellus [13]): 24.4% |
| CC(/N=C1\CCCCCN1)c1ccccc1OCCc1ccccc1 (stereo not drawn) | 81% |  |  | 30% | 11% |  |
| CC(/N=C1\CCCCCN1)c1ccc(OCCCc2ccccc2)cc1 (stereo not drawn) | 74% |  |  |  |  |  |
| CC(/N=C1\CCCCCN1)c1ccc(OCCCOc2ccccc2)cc1 (stereo not drawn) | 100% |  |  | 14% | 0% |  |
| CC(/N=C1\CCCN1)c1cccc(OCCCCOc2ccccc2)c1 (stereo not drawn) | 100% |  |  | 16% | 0% |  |
| CC(/N=C1\CCCCCN1)c1cc(C(C)(C)C)cc2c1CCC2(C)C (stereo not drawn) | 100% |  |  | 22% | 0% |  |
| Cc1cc2c(cc1C(C)/N=C1\CCCCCN1)C(C)(C)CCC2(C)C (stereo not drawn) | 77% |  |  |  |  |  |
| CC(/N=C1\CCCCCN1)c1ccc2c(c1)Cc1ccccc1-2.Cl (stereo not drawn) | 100% | 1.5% | 0.06% | 43% | 0% |  |
| CC(/N=C1\CCCCCCCN1)c1ccc2c(c1)Cc1ccccc1-2 (stereo not drawn) | 100% |  |  | 62% | 6% |  |
| CC(/N=C1\CCCCCN1)c1ccc2c(ccc3ccccc32)c1.Cl (stereo not drawn) | 100% | 2.6% | 0.06% | 43% | 4% |  |
| CC(/N=C1\CCCN1)c1ccc2oc3ccccc3c2c1 (stereo not drawn) | 100% |  |  | 42% | 10% |  |
| CC(/N=C1\CCCCCN1)c1ccc2oc3ccccc3c2c1 (stereo not drawn) | 67% |  |  |  |  |  |
| CC(/N=C1\CCCCCN1)c1ccc2sc3ccccc3c2c1.Cl (stereo not drawn) | 100% | 0.18% | 0.013% | 52% | 2% | ΔT % at 100 mg/kg (Cavia porcellus [1]): 53.6%; inhibition in vivo at 100 mg/kg (Cavia porcellus [3]): 0%; ΔT % at 100 mg/kg (Cavia porcellus [4]): 32%; inhibition in vivo at 30 mg/kg (Cavia porcellus [6]): 3%; ΔT % at 30 mg/kg (Cavia porcellus [9]): 43.6%; inhibition in vivo at 100 mg/kg (Cavia porcellus [11]): 0%; inhibition in vivo at 30 mg/kg (Cavia porcellus [12]): 0%; ΔT % at 30 mg/kg (Cavia porcellus [13]): 20.4% |
| O=C(CO)OC(CC1CCCCN1)c1ccc(C=C2c3ccccc3-c3ccccc32)cc1 (stereo not drawn) | 99% | 0.747% | 0.162% | 28% | 1% | %max [15]: 0.003% |
| CCN(CC)CCN(CC(O)c1ccccc1)c1cc(Cl)ccc1Cl (stereo not drawn) | 62% | 0.52% | 0.1% | 10% |  |  |
